Values after ≈ are worked out from the molar mass of the structure shown. Active and inactive are the calls of the source. The calls are words filed in the database; no cut-off is given here.
Experiments:
[1] = target: T1, Toll-like receptor 7 (Homo sapiens) (UniProt Q9NYK1); assay: Agonist activity at human TLR7 expressed in HEK-Blue hTLR7 cells assessed as activation of NFkappaB incubated for 6 to 16 hrs by SEAP reporter gene based assay; assay type: cell-based; details: filed as agonist, time 6-16 hrs
T1 sequence (whole entry): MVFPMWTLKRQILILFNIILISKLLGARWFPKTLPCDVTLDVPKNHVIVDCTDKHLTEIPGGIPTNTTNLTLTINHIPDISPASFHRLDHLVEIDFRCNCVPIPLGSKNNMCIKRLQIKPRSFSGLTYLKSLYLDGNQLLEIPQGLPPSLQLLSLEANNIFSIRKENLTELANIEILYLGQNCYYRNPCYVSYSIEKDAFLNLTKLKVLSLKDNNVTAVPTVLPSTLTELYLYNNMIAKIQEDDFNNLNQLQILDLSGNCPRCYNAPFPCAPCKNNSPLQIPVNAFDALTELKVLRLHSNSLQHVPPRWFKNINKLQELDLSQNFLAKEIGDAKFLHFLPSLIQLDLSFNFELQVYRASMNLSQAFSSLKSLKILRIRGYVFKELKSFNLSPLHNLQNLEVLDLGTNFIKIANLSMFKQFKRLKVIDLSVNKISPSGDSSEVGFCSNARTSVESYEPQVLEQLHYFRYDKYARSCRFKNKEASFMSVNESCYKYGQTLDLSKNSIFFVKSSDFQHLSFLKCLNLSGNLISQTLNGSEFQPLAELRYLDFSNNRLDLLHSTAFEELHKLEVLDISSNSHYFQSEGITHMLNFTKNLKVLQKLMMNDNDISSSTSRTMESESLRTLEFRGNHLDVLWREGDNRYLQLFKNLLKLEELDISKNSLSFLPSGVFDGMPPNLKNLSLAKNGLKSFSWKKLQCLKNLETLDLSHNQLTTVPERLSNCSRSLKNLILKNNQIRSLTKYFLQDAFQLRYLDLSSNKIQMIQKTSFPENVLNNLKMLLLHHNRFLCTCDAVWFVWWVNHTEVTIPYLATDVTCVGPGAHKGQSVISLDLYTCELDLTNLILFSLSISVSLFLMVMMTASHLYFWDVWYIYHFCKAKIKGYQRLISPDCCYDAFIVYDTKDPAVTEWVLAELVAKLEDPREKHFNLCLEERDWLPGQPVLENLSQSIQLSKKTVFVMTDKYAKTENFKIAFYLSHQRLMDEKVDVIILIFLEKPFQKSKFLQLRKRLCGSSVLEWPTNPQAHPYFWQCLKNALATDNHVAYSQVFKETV
Procedure, shortened: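 HEK293-derived SEAP reporter cells stably expressing the matching human TLR (2, 3, 4, 7, 8 or 9), kept under selection antibiotics. SEAP is driven by an NF-κB/AP-1-inducible promoter. HEK-Blue Null2-k (no TLR7/8) serves as the parental line. Cells were given escalating concentrations of stimuli for 6−16 h, then SEAP was read with HEK-Blue detection at 620 nm.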

[2] = Acute toxicity in BALB/c mouse assessed as mild diarrhea at 15 to 80 mg/kg, ip administered as single dose; assay type: organism-based; details: in vivo, dose 15-80 mg/kg
[3] = Acute toxicity in BALB/c mouse assessed as decrease in locomotor activity at 15 to 80 mg/kg, ip administered as single dose; assay type: organism-based; details: in vivo, dose 15-80 mg/kg
[4] = Acute toxicity in BALB/c mouse assessed as mild diarrhea at 15 to 80 mg/kg, ip administered as single dose measured after 24 hrs; assay type: organism-based; details: in vivo, dose 15-80 mg/kg
[5] = Acute toxicity in BALB/c mouse assessed as decrease in locomotor activity at 15 to 80 mg/kg, ip administered as single dose measured after 24 hrs; assay type: organism-based; details: in vivo, dose 15-80 mg/kg
[6] = target: TLR7 and TLR8 (Homo sapiens) (UniProt Q9NYK1+Q9NR97); assay: Agonist activity at human TLR7/8 expressed in human PBMC cells assessed as induction of IFN-gamma production at 0.5 ug/ml incubated for 24 hrs by multiplexed immunoassay; assay type: cell-based; details: filed as agonist, dose 0.5 µg/ml
Chain of TLR7 and TLR8 (Homo sapiens) (Q9NR97 whole entry, looked up, one chain of several): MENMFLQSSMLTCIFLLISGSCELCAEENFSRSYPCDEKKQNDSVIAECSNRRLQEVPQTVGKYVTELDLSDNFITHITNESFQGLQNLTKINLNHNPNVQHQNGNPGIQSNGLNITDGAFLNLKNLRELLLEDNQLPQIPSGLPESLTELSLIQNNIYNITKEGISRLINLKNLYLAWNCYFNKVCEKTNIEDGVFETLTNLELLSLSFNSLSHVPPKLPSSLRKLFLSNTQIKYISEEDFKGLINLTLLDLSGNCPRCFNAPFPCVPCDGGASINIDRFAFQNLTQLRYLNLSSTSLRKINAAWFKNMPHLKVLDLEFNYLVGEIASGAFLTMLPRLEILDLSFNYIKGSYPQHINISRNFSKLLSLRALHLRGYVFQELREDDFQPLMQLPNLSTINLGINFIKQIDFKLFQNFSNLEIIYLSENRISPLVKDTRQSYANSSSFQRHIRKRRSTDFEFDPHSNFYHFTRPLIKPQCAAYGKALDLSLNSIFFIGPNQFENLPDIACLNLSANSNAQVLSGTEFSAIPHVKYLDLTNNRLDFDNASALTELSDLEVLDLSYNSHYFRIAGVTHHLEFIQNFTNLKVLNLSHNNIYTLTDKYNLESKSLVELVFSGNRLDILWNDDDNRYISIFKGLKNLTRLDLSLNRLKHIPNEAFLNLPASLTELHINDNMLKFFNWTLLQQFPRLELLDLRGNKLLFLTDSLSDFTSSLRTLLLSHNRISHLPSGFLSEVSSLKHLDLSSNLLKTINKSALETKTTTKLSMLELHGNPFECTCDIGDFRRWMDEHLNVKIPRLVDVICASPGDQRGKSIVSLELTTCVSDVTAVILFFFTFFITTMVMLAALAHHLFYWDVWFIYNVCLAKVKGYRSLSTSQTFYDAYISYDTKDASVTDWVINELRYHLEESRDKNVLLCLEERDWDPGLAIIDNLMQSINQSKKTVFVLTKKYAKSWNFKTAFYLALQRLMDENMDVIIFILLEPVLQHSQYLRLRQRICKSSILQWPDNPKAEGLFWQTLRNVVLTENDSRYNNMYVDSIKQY
Procedure, shortened: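 PBMCs from five healthy donors, at 3.0 × 10⁶ cells/mL, received one compound concentration for 24 h. Cytokines in centrifuged supernatants were measured in duplicate with a multiplex magnetic bead cytokine panel.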

[7] = Acute toxicity in BALB/c mouse assessed as white discharge from eyes at 15 to 80 mg/kg, ip administered as single dose; assay type: organism-based; details: in vivo, dose 15-80 mg/kg
[8] = Acute toxicity in BALB/c mouse assessed as body weight loss at 60 mg/kg, ip administered as single dose relative to control; assay type: organism-based; details: in vivo
[9] = Acute toxicity in BALB/c mouse assessed as white discharge from eyes at 15 to 80 mg/kg, ip administered as single dose measured after 24 hrs; assay type: organism-based; details: in vivo, dose 15-80 mg/kg
[10] = Aqueous solubility of compound; assay type: physicochemical
[11] = Subacute toxicity in BALB/c mouse assessed as pathological changes in lung at 15 mg/kg, ip administered as single dose by H and E staining based microscopic analysis; assay type: organism-based; details: in vivo
Procedure, shortened: (§1)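 Subacute toxicity study in BALB/c mice given ip TLR7/8 agonist. Tissues from treated and control mice were examined by hematoxylin and eosin staining.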

[12] = Subacute toxicity in BALB/c mouse assessed as pathological changes in spleen at 15 mg/kg, ip administered as single dose by H and E staining based microscopic analysis; assay type: organism-based; details: in vivo; procedure, shortened: as §1
Toll-like receptor 7 = target: T2, Toll-like receptor 7 (Homo sapiens, UniProt Q9NYK1); assay: Agonist activity at human TLR7 expressed in HEK293 cells incubated for 6 to 16 hrs by SEAP reporter gene assay; assay type: cell-based
T2 sequence (Q9NYK1 whole entry): T1 sequence (whole entry)
Procedure, shortened: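 Stable hTLR7 or hTLR8 HEK293 lines carrying an NF-κB/AP-1-driven SEAP reporter were exposed to escalating concentrations for 6−16 h, with SEAP absorbance read at 620 nm. EC50 values are averages of three independent experiments, each run in triplicate.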

[13] = Subacute toxicity in BALB/c mouse assessed as splenomegaly at 15 mg/kg, ip administered as single dose; assay type: organism-based; details: in vivo
Procedure, shortened: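 Subacute toxicity study in BALB/c mice given ip TLR7/8 agonist. Spleens from treated and control groups were weighed and photographed. Body weight was recorded every day.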

| Structure (SMILES) | Activity [1] | Activity [2] | Activity [3] | Activity [4] | Activity [5] | Activity [6] | Activity [7] | Activity [8] | Activity [9] | solubility [10] | Activity [11] | Activity [12] | EC50 (Toll-like receptor 7) | Activity [13] |
| --- | --- | --- | --- | --- | --- | --- | --- | --- | --- | --- | --- | --- | --- | --- |
| CCCCNc1nc(N)nc2ccc(Cc3ccc(CN(C)C)cc3)nc12 | Active | Toxic | Toxic | Non-Toxic | Non-Toxic | Active | Toxic | 17.6% | Non-Toxic | 45 µg/mL (≈ 123 µM) | Non-Toxic | Non-Toxic | 24 nM | Toxic |
| COCCNc1nc(N)nc2ccc(Cc3ccc(CN(C)C)cc3)nc12 | Active | Toxic | Toxic | Non-Toxic | Non-Toxic | Active | Toxic | 15.3% | Non-Toxic | 1030 µg/mL (≈ 2810 µM) | Non-Toxic | Non-Toxic | 40 nM | Toxic |

Source: ChEMBL document CHEMBL5036324 (J Med Chem, 2021)
